ChEMBL document CHEMBL4433215, “SAR Studies and Biological Characterization of a Chromen-4-one Derivative as an Anti-Trypanosoma brucei Agent” (ACS Med Chem Lett, 2019)

Columns and labels:
Trypanosoma brucei [1] = assay: Antitrypanosomal activity against Trypanosoma brucei bloodstream form assessed as parasite growth inhibition at 10 uM after 72 hrs by resazurin dye-based assay relative to control; format: functional; conditions: read-out: GI
Procedure, shortened: (§1)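 T. brucei bloodstream forms were screened first. Compounds giving over 70% parasite growth inhibition then went to a full dose–response curve to derive EC50. Pentamidine was the reference.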

Trypanosoma brucei [2] = assay: Antitrypanosomal activity against Trypanosoma brucei bloodstream form after 72 hrs by resazurin dye-based assay relative to control; format: functional, organism-based; procedure, shortened: as §1
[3] = Cytotoxicity against human THP1 cells by MTT assay; format: cell-based, THP-1
[4] = Cytotoxicity against human A549 cells assessed as cell growth at 10 uM after 48 hrs by cell-titer-Glo assay relative to control; format: cell-based; conditions: read-out: Activity
Procedure, shortened: (§2)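 Single-concentration screen at 10 μM within an early in vitro ADME-tox panel, covering cytotoxicity in A549 cells and hERG inhibition.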

[5] = biological target: Voltage-gated inwardly rectifying potassium channel KCNH2 (Homo sapiens, UniProt Q12809); assay: Inhibition of human ERG at 10 uM after 2 hrs by fluorescence polarization assay; procedure, shortened: as §2
786-0 = assay: Mitochondrial toxicity in human 786-O cells at 10 uM after 6 hrs by MitoTracker Red chloromethyl-X-rosamine based assay; format: cell-based; conditions: 786-0, 6 h
[6] = Selectivity index, ratio of CC50 for cytotoxicity against human THP1 cells to EC50 for antitrypanosomal activity against Trypanosoma brucei bloodstream form; format: toxicity, cell-based; conditions: read-out: Ratio CC50/EC50

Chain of Voltage-gated inwardly rectifying potassium channel KCNH2 (Q12809 whole entry): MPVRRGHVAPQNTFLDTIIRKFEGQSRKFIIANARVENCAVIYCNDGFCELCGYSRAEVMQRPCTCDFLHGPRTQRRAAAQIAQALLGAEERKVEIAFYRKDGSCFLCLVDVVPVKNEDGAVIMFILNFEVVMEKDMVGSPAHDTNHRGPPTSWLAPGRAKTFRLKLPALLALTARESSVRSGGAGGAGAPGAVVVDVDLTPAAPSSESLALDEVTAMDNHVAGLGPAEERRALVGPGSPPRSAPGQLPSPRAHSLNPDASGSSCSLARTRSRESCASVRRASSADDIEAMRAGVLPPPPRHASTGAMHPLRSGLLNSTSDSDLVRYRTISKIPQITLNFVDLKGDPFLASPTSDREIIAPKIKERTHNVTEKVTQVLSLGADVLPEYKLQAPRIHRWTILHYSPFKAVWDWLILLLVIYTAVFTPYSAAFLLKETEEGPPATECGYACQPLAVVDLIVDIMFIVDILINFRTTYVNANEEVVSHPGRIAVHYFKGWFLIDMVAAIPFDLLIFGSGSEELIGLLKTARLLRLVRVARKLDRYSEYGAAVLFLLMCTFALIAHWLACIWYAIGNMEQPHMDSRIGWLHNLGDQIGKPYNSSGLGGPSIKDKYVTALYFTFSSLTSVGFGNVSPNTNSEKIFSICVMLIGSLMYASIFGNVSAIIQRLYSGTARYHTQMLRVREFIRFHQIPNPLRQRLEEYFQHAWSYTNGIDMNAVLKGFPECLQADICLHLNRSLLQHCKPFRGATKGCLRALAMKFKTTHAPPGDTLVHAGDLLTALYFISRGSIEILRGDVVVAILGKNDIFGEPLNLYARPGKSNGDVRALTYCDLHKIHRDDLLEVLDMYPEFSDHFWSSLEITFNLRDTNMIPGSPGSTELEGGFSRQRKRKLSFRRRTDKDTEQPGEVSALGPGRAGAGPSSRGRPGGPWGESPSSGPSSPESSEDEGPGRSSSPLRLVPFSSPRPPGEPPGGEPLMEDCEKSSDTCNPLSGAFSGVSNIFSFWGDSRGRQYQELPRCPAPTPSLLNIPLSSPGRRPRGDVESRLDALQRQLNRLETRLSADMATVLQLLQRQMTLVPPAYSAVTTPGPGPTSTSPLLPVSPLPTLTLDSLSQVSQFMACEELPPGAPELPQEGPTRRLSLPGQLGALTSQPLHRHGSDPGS

SMILES | inhibition of growth at 10 µM (Trypanosoma brucei [1]) | EC50 (Trypanosoma brucei [2]) | CC50 [3] | viability at 48 h, 10 µM [4] | inhibition (INH) [5] | Activity (786-0) | selectivity ratio [6] | IC50 (Trypanosoma brucei [2])
O=c1c(O)c(-c2ccc3c(c2)OCO3)oc2cc(Cl)ccc12 | 83% | 3.8 µM | < 12.5 µM | < 0% | Not Active | Non-Toxic | 3 | 
CCCCC(=O)Oc1c(-c2ccc3c(c2)OCO3)oc2cc(OC)ccc2c1=O | 100% | 0.6 µM | < 12.5 µM |  | Not Active | Non-Toxic | 22 | 
O=c1c(O)c(-c2ccc3c(c2)OCO3)oc2cc(F)ccc12 | 98% | 2.4 µM | < 12.5 µM |  | Not Active | Non-Toxic | 8 | 
CCCOc1c(-c2ccc3c(c2)OCO3)oc2cc(OC)ccc2c1=O | 20% | > 10 µM | 12.5 to 25 µM |  | Not Active | Non-Toxic |  | 
COc1ccc2oc(-c3ccc4c(c3)OCO4)c(O)c(=O)c2c1 | 19% |  | < 12.5 µM |  | Not Active | Non-Toxic |  | 
COc1ccc2c(=O)c(O)c(-c3ccc4c(c3)OC(F)(F)O4)oc2c1 | 47% | > 10 µM | > 100 µM |  | Not Active | Non-Toxic |  | 
O=c1c(O)c(-c2ccc3c(c2)OCO3)oc2ccc(Cl)cc12 | 13% |  | < 12.5 µM |  | Not Active | Non-Toxic |  | 
COc1ccc2c(=O)c(O)c(-c3ccc4c(c3)OCCO4)oc2c1 | 71% | > 10 µM | 50 to 100 µM |  | Not Active | Non-Toxic |  | 
Cc1ccc2oc(-c3ccc4c(c3)OCO4)c(O)c(=O)c2c1 | 99% | 4.1 µM | < 12.5 µM |  | Not Active | Non-Toxic | 3 | 
COc1ccc2c(=O)c(OC(=O)C3CCCCC3)c(-c3ccc4c(c3)OCO4)oc2c1 | 98% | 0.5 µM | 12.5 to 25 µM |  | Not Active | Non-Toxic | 25 | 
N=C(N)c1ccc(OCCCCCOc2ccc(C(=N)N)cc2)cc1 [PENTAMIDINE] |  |  |  |  |  |  |  | 0.00155 µM
